We go through four molecules from ChEMBL document CHEMBL4152188, “Design, synthesis and biological evaluation of C(4) substituted monobactams as antibacterial agents against multidrug-resistant Gram-negative bacteria” (Eur J Med Chem, 2018).

SMILES strings stand for the structures. Converted amounts (≈) assume the structure as drawn.

For data set [1], the system named is Klebsiella pneumoniae. Kind of data set: Selectivity index, ratio of MIC for against KPC-2 producing Klebsiella pneumoniae isolate 212423 to MIC for against KPC-2 producing Klebsiella pneumoniae isolate 212423 in presence of BPL. It is filed as functional.
Data set [2] can be described thus: Metabolic bioavailability in human liver microsomes at 0.1 uM pre-incubated with compound followed by NADPH addition and measured after 60 mins by LC-MS/MS analysis. It counts as ADME, microsome. (Liver microsomes are vesicles of endoplasmic reticulum, rich in cytochrome P450 enzymes.)
For data set [3], the system named is Klebsiella pneumoniae. The experiment in a line: Antibacterial activity against KPC-2 producing Klebsiella pneumoniae isolate 212423 after 18 hrs by CLSI broth microdilution method. Particulars: isolate 212423, 18 h. It counts as functional. (Broth dilution looks for growth in wells or tubes with falling amounts of substance.)
Data set [4] relates to Escherichia coli. The experiment in a line: Selectivity index, ratio of MIC for against extended-spectrum beta-lactamase producing Escherichia coli isolate 208687 to MIC for extended-spectrum beta-lactamase producing Escherichia coli isolate 208687 in presence of BPL. It is filed as functional.
The test system of data set [5] is Klebsiella pneumoniae. The experiment in a line: Antibacterial activity against KPC-2 producing Klebsiella pneumoniae isolate 212229 after 18 hrs by CLSI broth microdilution method. It is filed as functional. Particulars: isolate 212229, 18 h.
Data set [6] has as its system Pseudomonas aeruginosa. Kind of data set: Antibacterial activity against IMP-4 producing Pseudomonas aeruginosa isolate 209471 after 18 hrs by CLSI broth microdilution method. The conditions noted are these: isolate 209471, 18 h. It is filed as functional.
The test system of data set [7] is Escherichia coli. The experiment in a line: Antibacterial activity against extended-spectrum beta-lactamase producing Escherichia coli isolate 209285 after 18 hrs in presence of BPL by CLSI broth microdilution method. It is filed as functional. Particulars: isolate 209285, 18 h. In a few lines:
(§1)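 CLSI broth microdilution against clinical isolates (ESBL E. coli, KPC-2 MDR K. pneumoniae, IMP-4 MDR P. aeruginosa; five per species). Iron limitation: Mueller-Hinton broth supplemented with 16 mg/liter 2,2'-bipyridyl to complex iron and induce iron uptake systems. Read-out: MIC.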

Data set [8] has as its system Pseudomonas aeruginosa. Kind of data set: Antibacterial activity against IMP-4 producing Pseudomonas aeruginosa isolate 208247 after 18 hrs by CLSI broth microdilution method. It counts as functional. Particulars: isolate 208247, 18 h.
The subject of data set [9] is Escherichia coli. The experiment in a line: Antibacterial activity against extended-spectrum beta-lactamase producing Escherichia coli isolate 106342 after 18 hrs in presence of BPL by CLSI broth microdilution method. Particulars: isolate 106342, 18 h. It counts as functional. In short, it runs like this: as §1
For data set [10], the system named is Pseudomonas aeruginosa. The experiment in a line: Antibacterial activity against IMP-4 producing Pseudomonas aeruginosa isolate 209321 after 18 hrs in presence of BPL by CLSI broth microdilution method. It counts as functional. The conditions noted are these: isolate 209321, 18 h. In short, it runs like this:
as §1

The test system of data set [11] is Klebsiella pneumoniae. The experiment in a line: Selectivity index, ratio of MIC for against KPC-2 producing Klebsiella pneumoniae isolate 209632 to MIC for against KPC-2 producing Klebsiella pneumoniae isolate 209632 in presence of BPL. It counts as functional.
The test system of data set [12] is Escherichia coli. Kind of data set: Antibacterial activity against extended-spectrum beta-lactamase producing Escherichia coli isolate 208687 after 18 hrs in presence of BPL by CLSI broth microdilution method. It is filed as functional. The conditions noted are these: isolate 208687, 18 h. In a few lines: as §1
The nature of data set [13]: Elimination half life in human liver microsomes at 0.1 uM pre-incubated with compound followed by NADPH addition and measured after 60 mins by LC-MS/MS analysis. Particulars: read-out: beta t1/2. It is filed as ADME, microsome.
The subject of data set [14] is Pseudomonas aeruginosa. Kind of data set: Antibacterial activity against IMP-4 producing Pseudomonas aeruginosa isolate 212886 after 18 hrs by CLSI broth microdilution method. It counts as functional. Particulars: isolate 212886, 18 h.
The test system of data set [15] is Pseudomonas aeruginosa. Kind of data set: Antibacterial activity against IMP-4 producing Pseudomonas aeruginosa isolate 207272 after 18 hrs by CLSI broth microdilution method. Particulars: isolate 207272, 18 h. It is filed as functional.
The test system of data set [16] is Klebsiella pneumoniae. Kind of data set: Antibacterial activity against KPC-2 producing Klebsiella pneumoniae isolate 209632 after 18 hrs in presence of BPL by CLSI broth microdilution method. It is filed as functional. The conditions noted are these: isolate 209632, 18 h. In a few lines:
as §1

Data set [17] has as its system Pseudomonas aeruginosa. The experiment in a line: Selectivity index, ratio of MIC for against IMP-4 producing Pseudomonas aeruginosa isolate 212886 to MIC for against IMP-4 producing Pseudomonas aeruginosa isolate 212886 in presence of BPL. It is filed as functional.

What is called MIC is the smallest concentration in the dilution series that meets the test's criterion for growth inhibition. Take `CC(C)C(O/N=C(\C(=O)N[C@@H]1C(=O)N(S(=O)(=O)O)[C@@H]1CCl)c1csc(N)n1)c1cc(=O)c(O)cn1O` (stereo partly drawn): the “Selectivity Index” value in data set [1] is 1; in data set [4] it was 2; in data set [11] it was 1; in [17] it was 1. Besides, the Fh at 1 h, 0.1 µM in [2] turned out to be 63.9%. For the same molecule, the MIC in data set [3] is 0.5 µg/mL (≈ 0.885 µM); in data set [5], 0.5 µg/mL (≈ 0.885 µM); in [6], 8 µg/mL (≈ 14.2 µM); in data set [7], 0.5 µg/mL; in [8], 8 µg/mL (≈ 14.2 µM); in data set [9], 0.25 µg/mL. Also, the MIC in data set [10] is 8 µg/mL; in data set [12] it was 0.25 µg/mL; in data set [14] it was 8 µg/mL (≈ 14.2 µM); in data set [15] it was 8 µg/mL (≈ 14.2 µM); in data set [16], 4 µg/mL. In addition, the half-life at 0.1 µM in [13] worked out at 3.15 h.
Regarding `CC(C)C(O/N=C(\C(=O)N[C@@H]1C(=O)N(S(=O)(=O)O)[C@@H]1Cn1cc(COCc2cc(=O)c(O)cn2O)nn1)c1csc(N)n1)c1cc(=O)c(O)cn1O` (stereo partly drawn), the “Selectivity Index” value stood at 8 in [1], 16 in [4], 8 in data set [11] and 4 in data set [17]. Further, in data set [2], the Fh at 1 h, 0.1 µM stood at 42.8%. Besides, the MIC in [3] was found to be 2 µg/mL (≈ 2.61 µM); in data set [5], 2 µg/mL (≈ 2.61 µM); in data set [6] it was 8 µg/mL (≈ 10.4 µM); in data set [7], 8 µg/mL; in data set [8] it was 4 µg/mL (≈ 5.22 µM); in data set [9], 8 µg/mL. Also, the MIC came to 4 µg/mL in data set [10]; 1 µg/mL in data set [12]; 4 µg/mL (≈ 5.22 µM) in data set [14]; 16 µg/mL (≈ 20.9 µM) in data set [15]; 0.25 µg/mL in data set [16]. In data set [13], the half-life at 0.1 µM turned out to be 1.33 h.
`CC(C)C(O/N=C(\C(=O)N[C@@H]1C(=O)N(S(=O)(=O)O)[C@@H]1COC(N)=O)c1csc(N)n1)c1cc(=O)c(O)cn1O` (stereo partly drawn): the “Selectivity Index” value in data set [1] is reported as 2; in data set [4] it was 2; in [11] it was 4; in data set [17] it was 1. Further, in data set [2], the Fh at 1 h, 0.1 µM was found to be 62.2%. Further, the MIC in data set [3] was determined as 1 µg/mL (≈ 1.7 µM); in data set [5] it was 1 µg/mL (≈ 1.7 µM); in [6], 8 µg/mL (≈ 13.6 µM); in [7], 0.125 µg/mL; in data set [8], 4 µg/mL (≈ 6.78 µM); in data set [9], 0.25 µg/mL. Moreover, the MIC is 4 µg/mL in [10]; 0.25 µg/mL in [12]; 4 µg/mL (≈ 6.78 µM) in [14]; 8 µg/mL (≈ 13.6 µM) in [15]; 2 µg/mL in data set [16]. Further, in data set [13], the half-life at 0.1 µM came out at 2.93 h.
Regarding `CC(C)C(O/N=C(\C(=O)N[C@@H]1C(=O)N(S(=O)(=O)O)C12CCCC2)c1csc(N)n1)c1cc(=O)c(O)cn1O` (stereo partly drawn), the “Selectivity Index” value in data set [1] is 4; in data set [4], 2; in [11], 8; in [17] it was 2. Also, the Fh at 1 h, 0.1 µM in [2] is 71.6%. Besides, the MIC was determined as 2 µg/mL (≈ 3.51 µM) in data set [3]; 1 µg/mL (≈ 1.75 µM) in [5]; 16 µg/mL (≈ 28 µM) in data set [6]; 0.5 µg/mL in data set [7]; 16 µg/mL (≈ 28 µM) in data set [8]; 0.25 µg/mL in [9]. Besides, the MIC in [10] turned out to be 8 µg/mL; in data set [12] it was 0.25 µg/mL; in data set [14] it was 16 µg/mL (≈ 28 µM); in data set [15], 16 µg/mL (≈ 28 µM); in [16] it was 0.25 µg/mL. In data set [13], the half-life at 0.1 µM is 4.52 h.
